Experimental data published in paper PMC3880591 (Journal of medicinal chemistry, 2013).
Like-named read-outs stand apart in the source and are kept apart here.

How the values were obtained:
[1] = target: T1, human MOR (Homo sapiens, UniProt P35372); conditions: from [35S]GTPγS stimulation and inhibition data; cited from earlier work
[2] = target: T2, human KOR (Homo sapiens, UniProt P41145); conditions: cited from earlier work
[3] = target: T2, human KOR; conditions: from [35S]GTPγS stimulation and inhibition data; cited from earlier work
[4] = system: mice; conditions: cited from earlier work
[5] = target: T1, human MOR; test: Stimulation/inhibition of [35S]GTPγS binding mediated by the MOR; assay type: biochemical; conditions: from [35S]GTPγS stimulation and inhibition data
Method in brief: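 Membranes from CHO cells stably expressing human MOR (7.5 μg protein/tube) were incubated 60 min at 30 °C with 12 test compound concentrations in 50 mM Tris–HCl, 3 mM MgCl2, 100 mM NaCl, 0.2 mM EGTA, pH 7.4, plus 3 μM GDP and 80 pmol [35S]GTPγS. Antagonist mode used 200 nM DAMGO. Nonspecific binding was defined with 10 μM GTPγS. Filter-bound counts were given as % stimulation over basal; at least three experiments in triplicate.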

[6] = target: T2, human KOR; test: Stimulation/inhibition of [35S]GTPγS binding mediated by the KOR; assay type: biochemical; conditions: from [35S]GTPγS stimulation and inhibition data
Method in brief: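 CHO membranes stably expressing human KOR (15 μg protein/tube) were incubated 60 min at 30 °C with 12 concentrations of test compound in 50 mM Tris–HCl, 3 mM MgCl2, 100 mM NaCl, 0.2 mM EGTA, pH 7.4, with 3 μM GDP and […] [35S]GTPγS. Antagonism was tested against 30 nM U50,488. Nonspecific binding used 10 μM GTPγS. After filtration and counting, results were expressed as % stimulation over basal; ≥3 experiments, triplicate.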

[7] = system: Male Sprague Dawley rats; test: Intracranial self-stimulation; assay type: in vivo, rat; conditions: i.p., measured for 1 hr; for Effect on ICSS thresholds: butorphan 0.25-4.0 mg/kg, 8 1.0-30.0 mg/kg
Method in brief: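 Rats carried monopolar electrodes in the medial forebrain bundle (lateral hypothalamus). They were trained on FR1 at 141 Hz (500 ms trains) by the rate-frequency method until thresholds were stable (±10%, 4 days); N=6 per cohort. Baseline was the mean of the last two of three 15-min functions. Ascending i.p. doses were given in 20% DMSO/water or 0.9% saline, then four 15-min trials. Output was percent of baseline, by two-way repeated-measures ANOVA with Tukey.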

[8] = system: rats; conditions: ref 10b; cited from earlier work
[9] = system: rhesus monkeys; conditions: cited from earlier work
[10] = system: morphine dependent monkeys; conditions: more potent (in contrast to cyclorphan); cited from earlier work

T1 sequence (P35372 whole entry): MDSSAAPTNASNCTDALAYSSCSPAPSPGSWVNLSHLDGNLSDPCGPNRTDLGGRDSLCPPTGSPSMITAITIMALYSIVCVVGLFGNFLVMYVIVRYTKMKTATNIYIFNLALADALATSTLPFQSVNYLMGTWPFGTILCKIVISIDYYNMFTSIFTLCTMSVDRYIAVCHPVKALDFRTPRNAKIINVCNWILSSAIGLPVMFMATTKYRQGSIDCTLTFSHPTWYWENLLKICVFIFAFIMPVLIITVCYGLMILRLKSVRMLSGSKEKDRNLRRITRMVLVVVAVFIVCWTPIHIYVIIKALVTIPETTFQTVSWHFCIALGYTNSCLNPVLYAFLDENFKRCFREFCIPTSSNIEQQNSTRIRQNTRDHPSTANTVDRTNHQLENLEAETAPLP
T2 sequence (P41145 whole entry): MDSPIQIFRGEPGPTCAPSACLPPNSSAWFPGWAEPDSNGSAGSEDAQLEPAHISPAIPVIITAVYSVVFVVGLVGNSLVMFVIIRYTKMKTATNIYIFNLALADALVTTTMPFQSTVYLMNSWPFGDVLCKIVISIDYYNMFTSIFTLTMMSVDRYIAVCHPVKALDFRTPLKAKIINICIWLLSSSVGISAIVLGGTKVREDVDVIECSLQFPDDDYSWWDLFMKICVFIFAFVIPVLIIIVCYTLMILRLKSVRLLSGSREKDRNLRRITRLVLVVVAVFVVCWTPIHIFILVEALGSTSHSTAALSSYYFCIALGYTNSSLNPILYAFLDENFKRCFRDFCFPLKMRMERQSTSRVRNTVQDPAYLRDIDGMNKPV

COc1ccc2c(c1)[C@]13CCN(CC4CC4)[C@H](C2)[C@@H]1Cc1sc(N)nc1C3 [Compound 7]
Pharmacological properties at the MOR (agonist/antagonist) [1]: agonist and antagonist properties | Selectivity δ/κ ([2]; ratio of Ki values): 7 | Pharmacological properties at the KOR (agonist/antagonist) [3]: full agonists

CCNc1nc2cc3c(cc2s1)C[C@@H]1[C@@H]2CCCC[C@]32CCN1CC1CC1 [Compound 1c]
Effect on morphine sensitization [4]: inhibited morphine sensitization

COc1ccc2c(c1)[C@]13CCN(CC4CC4)[C@H](C2)[C@@H]1Cc1sc(NC(C)=O)nc1C3 [Compound 10, 6,7-(2-N-Acetyl)aminothiazolo-N-cyclopropylmethyl-3-methoxymorphinan]
Pharmacological properties at the MOR (agonist/antagonist) [5]: agonist and antagonist properties | Pharmacological properties at the KOR (agonist/antagonist) [6]: full agonists

Nc1nc2c(s1)C[C@H]1[C@H]3Cc4ccc(O)cc4[C@@]1(CCN3CC1CC1)C2 [Compound 8]
Ki ([2]; read-out: Ki [3H]U69,593 (κ), CHO membranes, human KOR, ± SEM): 0.072 ± 0.0039 nM | Pharmacological properties at the KOR (agonist/antagonist) [3]: both agonist and antagonist properties | Effect on ICSS thresholds [7]: no significant effect

CNc1nc2c(s1)C[C@H]1[C@H]3Cc4ccc(OC)cc4[C@@]1(CCN3CC1CC1)C2 [Compound 11, 6,7-(2-N-Methyl)aminothiazolo-N-cyclopropylmethyl-3-methoxymorphinan]
Pharmacological properties at the MOR (agonist/antagonist) [5]: agonist and antagonist properties | Pharmacological properties at the KOR (agonist/antagonist) [6]: full agonists

Oc1ccc2c(c1)[C@@]13CCCC[C@H]1[C@@H](C2)N(CC1CC1)CC3 [Cyclorphan]
Antinociception in the warm-water tail flick test [8]: partial effect | Effect on cocaine self-administration [9]: reduced cocaine self-administration

Oc1ccc2c(c1)[C@@]13CCCC[C@H]1[C@@H](C2)N(CC1CCC1)CC3 [Butorphan]
Antinociception in the warm-water tail flick test [8]: full antinociception | Potency in suppressing abstinence [10]: 40 times | Effect on maximum rates of responding ([7]; 4.0 mg/kg): significantly decreased rates of responding | Effect on ICSS thresholds [7]: no significant effect
